Data published in PubChem BioAssay AID624033 (Broad Institute, 2012).
Calls of active or inactive are those of the source.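 How the source made its calls: active means raises 665 nm absorbance to half the iron-handling mutant's effect in both replicates, half-effect dose under 50 µM; inactive means the rest.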

Tested on: not listed separately
Test: siderophore output inhibition in Pseudomonas aeruginosa – Chrome Azurol S readout, dry powder samples, orthogonal assay for PvdQ inhibitor project, dose response (AID 624033)
Settings: P. aeruginosa pyoverdine, CAS absorbance 665 nm, 6 h
How it was run: (§1)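 Buffer or medium: CAA medium | Signal: CAS dye absorbance, 665 nm | Benchmarks: PvdQ mutant culture as 100% reference | Schedule: 6 h compound culture, 30 °C, then 30 min CAS dye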

Structure (SMILES)	outcome
COCCOCCC(C#N)c1ccc(F)cc1 (stereo unspecified)	inactive
CN(C)CCCC(C#N)c1ccc(F)cc1 (stereo unspecified)	inactive
COCCC(C#N)c1ccc(F)cc1 (stereo unspecified)	inactive

Tested on: P. aeruginosa pyoverdine, CAS absorbance 665 nm, 6 h
Test: as above
Settings: not given
How it was run: as §1

Structure (SMILES)	AC50
N#CC(c1cccc(C(F)(F)F)n1)c1ccc(Cl)cc1F (stereo unspecified)	14.6 µM
N#CC(c1ccc(Cl)cc1)c1cccc(C(F)(F)F)n1 (stereo unspecified)	22.9 µM
N#CC(c1ccc(F)cc1)c1cccc(C(F)(F)F)n1 (stereo unspecified)	6.21 µM
N#CC(c1ccc(Cl)cc1)c1ccc(Cl)cn1 (stereo unspecified)	17.7 µM
N#CC(c1cccc(Cl)n1)c1ccc(Cl)cc1F (stereo unspecified)	30.7 µM
N#CC(c1ccc(Cl)cc1)c1ncccc1Cl (stereo unspecified)	48.3 µM
CCCCC(C#N)c1ccc(F)cc1 (stereo unspecified)	27.7 µM
N#CC(c1ccc(Cl)cc1)c1cccc(Cl)n1 (stereo unspecified)	46.4 µM
